Measured values reported in ChEMBL document CHEMBL1155302, “Crystal structure, antitumour and antimetastatic activities of disubstituted fused 1,2,4-triazinones” (Bioorg Med Chem Lett, 2009).

How the values were obtained:
[1] = Cytotoxicity against human HSF cells assessed as cell viability at 1 uM after 24 hrs by MTT assay relative to control; format: cell-based; settings: read-out: Activity
In short: (§1)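 Primary skin fibroblasts were obtained by trypsinizing a healthy forearm skin fragment and grown in DMEM with 10% FBS, penicillin and streptomycin at 37 °C, 5% CO2. Cells were plated at 1 × 10⁵ per well to confluence, then exposed for 24 h to 1, 50 or 100 µM compound diluted from DMSO. MTT viability was read at 570 nm as % of medium control, mean SD of at least three independent measurements.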

[2] = Cytotoxicity against human HSF cells assessed as cell viability at 50 uM after 24 hrs by MTT assay relative to control; format: cell-based; settings: read-out: Activity; in short: as §1
[3] = Cytotoxicity against human HSF cells assessed as cell viability at 100 uM after 24 hrs by MTT assay relative to control; format: cell-based; settings: read-out: Activity; in short: as §1
RPMI-8226 [4] = assay: Antitumor activity against human RPMI8226 cells assessed as cell viability at 50 uM after 24 hrs by MTT assay relative to control; format: functional; settings: RPMI-8226, 24 h, read-out: Activity
In short: (§2)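 RPMI 8226 peripheral blood myeloma cells were treated with 1, 50 or 100 µM compound (DMSO stock diluted into medium) for 24 h. Viability was measured by MTT reduction (SDI test), with solubilized formazan read at 570 nm. Results are % of medium-alone control, mean SD of at least three independent measurements.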

RPMI-8226 [5] = assay: Antitumor activity against human RPMI8226 cells assessed as cell viability at 100 uM after 24 hrs by MTT assay relative to control; format: functional; settings: RPMI-8226, 24 h, read-out: Activity; in short: as §2
RPMI-8226 [6] = assay: Antitumor activity against human RPMI8226 cells assessed as cell viability at 1 uM after 24 hrs by MTT assay relative to control; format: functional; settings: RPMI-8226, 24 h, read-out: Activity; in short: as §2
[7] = Antimetastatic activity against human HeLaB cells assessed as inhibition of cell motility at 25 uM after 24 hrs relative to control; format: functional; parameters: scale not given: the % may be the effect or the level left
In short: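 HeLa B cervix carcinoma cells were exposed to 25 µM compound or to culture medium alone for 24 h in a wound-migration (cell motility) assay. Cells migrating into the wound area were scored, and motility was expressed as % of the medium-only control (100%).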

SMILES | viability at 24 h, 1 µM [1] | viability at 24 h, 50 µM [2] | viability at 24 h, 100 µM [3] | viability at 50 µM (RPMI-8226 [4]) | viability at 100 µM (RPMI-8226 [5]) | viability at 1 µM (RPMI-8226 [6]) | Activity [7]
COc1ccc(N2CCn3c2nnc(-c2ccccc2)c3=O)cc1 | 88% | 64% | 73% | 57% | 43% | 106% | 59%
O=c1c(-c2ccccc2)nnc2n1CCN2c1cccc(Cl)c1 | 108% | 85% | 88% | 70% | 60% | 105% | 52%
Cc1cccc(N2CCn3c2nnc(-c2ccccc2)c3=O)c1 | 100% | 94% | 88% | 79% | 71% | 107% | 68%
O=c1c(-c2ccccc2)nnc2n1CCN2c1ccc(Cl)c(Cl)c1 | 93% | 48% | 47% | 69% | 58% | 108% | 90%
O=c1c(-c2ccccc2)nnc2n1CCN2c1ccccc1Cl | 108% | 104% | 104% | 103% | 101% | 103% | 59%
O=c1c(-c2ccccc2)nnc2n1CCN2c1cc(Cl)ccc1Cl | 87% | 31% | 17% | 43% | 41% | 109% | 103%
O=c1c(-c2ccccc2)nnc2n1CCN2c1ccc(Cl)cc1 | 104% | 96% | 102% | 56% | 39% | 101% | 50%
